Consider 7 compounds from ChEMBL document CHEMBL2311390, “Synthesis and preliminary evaluation of pharmacological properties of some piperazine derivatives of xanthone” (Bioorg Med Chem, 2013).

The subject of data set [1] is Rattus norvegicus. Description: Hypotensive activity in normotensive Wistar rat assessed as reduction of systolic blood pressure at 0.16 mg/kg, iv after 20 mins. Type of data set: functional, Artery. The method, boiled down:
(§1)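 Male normotensive Wistar rats (170–350 g) anaesthetised with thiopental 75 mg/kg ip; right carotid artery cannulated with heparinised saline-filled polyethylene tubing for pressure recording. After a 5 min stabilisation, compound given into the caudal vein at 1 mL/kg. Systolic pressure is recorded at 0, 5, 10, 20, 30 and 60 min, and the data are reported as mean ± SEM of five to six animals, with one-way ANOVA.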

Data set [2] concerns Rattus norvegicus. The data set can be described thus: Hypotensive activity in normotensive Wistar rat assessed as reduction of systolic blood pressure at 0.625 mg/kg, iv after 5 mins. It counts as functional, Artery. An outline of the steps: as §1
Data set [3] concerns Rattus norvegicus. The data set can be described thus: Hypotensive activity in normotensive Wistar rat assessed as reduction of systolic blood pressure at 0.16 mg/kg, iv after 60 mins. It counts as functional, Artery. The method, boiled down:
as §1

For data set [4], the system named is Rattus norvegicus. Description: Hypotensive activity in normotensive Wistar rat assessed as reduction of diastolic blood pressure at 0.16 mg/kg, iv after 5 mins. It counts as functional, Artery. An outline of the steps: (§2)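 Male normotensive Wistar rats were anaesthetised with thiopental 75 mg/kg ip. The right carotid artery was cannulated with heparinised saline for pressure recording. After 5 min of stabilisation, compound was injected into the tail vein at 1 mL/kg. Systolic and diastolic pressure were followed up to 60 min. Data are means ± SEM of 5–6 rats, analysed by one-way ANOVA.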

In data set [5] the test system is Rattus norvegicus. Description: Hypotensive activity in normotensive Wistar rat assessed as reduction of diastolic blood pressure at 0.16 mg/kg, iv after 10 mins. It counts as functional, Artery. The method, boiled down: as §2
Data set [6] deals with Rattus norvegicus. The data set can be described thus: Hypotensive activity in normotensive Wistar rat assessed as reduction of diastolic blood pressure at 0.16 mg/kg, iv after 60 mins. It counts as functional, Artery. An outline of the steps: as §2
Data set [7] deals with Rattus norvegicus. Description: Hypotensive activity in normotensive Wistar rat assessed as reduction of systolic blood pressure at 0.31 mg/kg, iv after 60 mins. It counts as functional, Artery. An outline of the steps: as §1
In data set [8] the test system is Rattus norvegicus. Description: Hypotensive activity in normotensive Wistar rat assessed as reduction of diastolic blood pressure at 0.625 mg/kg, iv after 10 mins. It counts as functional, Artery. An outline of the steps: as §2
Data set [9] concerns Rattus norvegicus. Description: Hypotensive activity in normotensive Wistar rat assessed as reduction of diastolic blood pressure at 1.25 mg/kg, iv after 20 mins. It counts as functional, Artery. An outline of the steps: as §2
The subject of data set [10] is Rattus norvegicus. The data set can be described thus: Hypotensive activity in normotensive Wistar rat assessed as reduction of systolic blood pressure at 1.25 mg/kg, iv after 60 mins. Type of data set: functional, Artery. The method, boiled down: as §1
The test system of data set [11] is Rattus norvegicus. Description: Hypotensive activity in normotensive Wistar rat assessed as reduction of systolic blood pressure at 1.25 mg/kg, iv after 10 mins. It counts as functional, Artery. An outline of the steps:
as §1

In data set [12] the test system is Rattus norvegicus. Description: Hypotensive activity in normotensive Wistar rat assessed as reduction of diastolic blood pressure at 1.25 mg/kg, iv after 30 mins. Type of data set: functional, Artery. The method, boiled down:
as §2

Data set [13] concerns Rattus norvegicus. Description: Cardiotoxicity in Wistar rat assessed as QT interval at 10 mg/kg, iv after 10 mins by ECG analysis. It counts as toxicity, organism-based. Also noted: dose 10 mg/kg, route intravenous. The note with it: in vivo.
The subject of data set [14] is Rattus norvegicus. Description: Cardiotoxicity in Wistar rat assessed as PQ interval at 10 mg/kg, iv after 15 mins by ECG analysis. It counts as toxicity, organism-based. Also noted: dose 10 mg/kg, route intravenous. As to conditions: in vivo, 0.25 h. The method, boiled down: (§3)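 Male normotensive Wistar rats, 170–350 g, six per group. Compound given iv at a constant volume of 1 mL/kg. ECG was recorded just before dosing and at 1, 5 and 15 min after. PQ, QRS and QT intervals and heart rate were read from the trace. Groups were compared by one-way ANOVA.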

For data set [15], the system named is Rattus norvegicus. The data set can be described thus: Cardiotoxicity in Wistar rat assessed as PQ interval at 10 mg/kg, iv after 5 mins by ECG analysis. It counts as toxicity, organism-based. Further details: dose 10 mg/kg, route intravenous. As to conditions: in vivo. The method, boiled down: as §3
Data set [16] deals with Rattus norvegicus. The data set can be described thus: Cardiotoxicity in Wistar rat assessed as QRS interval at 5 mg/kg, iv after 5 mins by ECG analysis. Further details: dose 5 mg/kg, route intravenous. The note with it: in vivo. It counts as toxicity, organism-based. An outline of the steps:
as §3

`COc1ccccc1N1CCN(CCCOc2cccc3c(=O)c4ccccc4oc23)CC1.Cl`: the Activity amounted to 113.4 mmHg in data set [1]; 122 mmHg in [2]; 108.2 mmHg in [3]; 97 mmHg in data set [4]; 99.2 mmHg in [5]; 95.2 mmHg in [6]. Besides, the Activity in [7] was 116 mmHg; in [8], 106.5 mmHg.
As for `COc1ccccc1N1CCN(CC(COc2cccc3c(=O)c4ccccc4oc23)OC(C)=O)CC1.Cl` (racemic), the Activity in [2] came to 124.8 mmHg; in data set [9], 92.2 mmHg; in data set [10], 116.6 mmHg; in [11] it was 118.4 mmHg; in data set [12], 90.8 mmHg; in [8] it was 96.4 mmHg.
Take `COc1ccccc1N1CCN(CC(O)COc2cccc3c(=O)c4ccccc4oc23)CC1.Cl` (racemic): the Activity was found to be 118.5 mmHg in data set [1]; 115.2 mmHg in [3]; 109.2 mmHg in data set [4]; 110.2 mmHg in data set [5]; 101.5 mmHg in data set [6]; 116 mmHg in [7].
For the compound `Cl.Cl.Cl.O=c1c2ccc(Cl)cc2oc2c(OCC(O)CN3CCN(CCOc4ccccc4)CC3)cccc12` (racemic), the Activity in [13] worked out at 50.48 ms; in data set [14], 32.81 ms; in [9], 97.4 mmHg; in data set [10], 114.8 mmHg; in data set [11], 115.2 mmHg; in [15] it was 33.12 ms. Also, in [12], the Activity is given as 100.6 mmHg.
On to `Cl.Cl.Cl.O=c1c2ccc(Cl)cc2oc2c(OCC(O)CN3CCN(C/C=C/c4ccccc4)CC3)cccc12` (racemic), for which the Activity in data set [16] was 20.2 ms.
As to `Cl.Cl.Cl.O=c1c2ccc(Cl)cc2oc2c(OCC(O)CN3CCN(Cc4ccccc4)CC3)cccc12` (racemic), the Activity in [13] stood at 72.8 ms; in data set [14], 40.9 ms; in data set [15] it was 41.9 ms.
Regarding `Cl.Cl.O=c1c2ccccc2oc2c(OCC(O)CN3CCN(C/C=C/c4ccccc4)CC3)cccc12` (racemic), the Activity in data set [16] worked out at 23.4 ms.
